Assay [1] has as its target T1, Retinal dehydrogenase 2 (Gallus gallus) (UniProt O93344).
T1 sequence (whole entry): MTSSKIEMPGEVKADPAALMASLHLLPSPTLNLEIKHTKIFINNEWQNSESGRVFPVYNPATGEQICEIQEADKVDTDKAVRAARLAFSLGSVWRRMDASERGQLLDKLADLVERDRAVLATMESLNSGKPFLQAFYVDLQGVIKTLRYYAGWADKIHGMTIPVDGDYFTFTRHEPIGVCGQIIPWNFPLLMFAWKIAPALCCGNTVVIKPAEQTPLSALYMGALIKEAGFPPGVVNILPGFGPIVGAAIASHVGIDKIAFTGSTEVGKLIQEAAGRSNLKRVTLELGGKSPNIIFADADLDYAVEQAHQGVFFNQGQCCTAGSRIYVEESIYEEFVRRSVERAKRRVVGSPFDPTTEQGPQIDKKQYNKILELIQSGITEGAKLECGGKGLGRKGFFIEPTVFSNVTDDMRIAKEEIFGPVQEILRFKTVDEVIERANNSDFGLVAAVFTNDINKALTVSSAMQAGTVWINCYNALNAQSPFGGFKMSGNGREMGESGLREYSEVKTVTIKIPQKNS
Description: Inhibition of N-terminal His6-tagged recombinant chick RALDH2 expressed in Escherichia coli BL21(DE3) cells up to 500 nM using RAL as substrate assessed as Kinact/Ki ratio preincubated up to 40 mins followed by substrate addition and measured after 30 mins in presence of NADH by fluorescence assay. A digest of the protocol:
(§1)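 Chick RALDH2 pre-incubated 10, 20 and 40 min with 0–500 nM inhibitor, then assayed with retinaldehyde/NAD+ by fluorimetric NADH. kobs taken from linear regression of log % activity remaining versus pre-incubation time. KI and kinact obtained by nonlinear regression of kobs versus inhibitor concentration.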

In assay [2] the target is T1, Retinal dehydrogenase 2 (Gallus gallus). Kind of assay: Inhibition of N-terminal His6-tagged recombinant chick RALDH2 expressed in Escherichia coli BL21(DE3) cells at 250 nM using RAL as substrate assessed as remaining activity preincubated for 10 mins followed by all-trans-retinaldehyde and substrate addition measured after 30 mins in presence of NAD+ by fluorescence assay. A digest of the protocol: (§2)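 Chick RALDH2 (91 nM) pre-incubated with 250 nM inhibitor for 0–80 min at 37°C, alone or with 250 μM retinaldehyde or 250 μM NAD+. Reaction then started with the missing substrate and/or cofactor (250 μM retinaldehyde, 4 mM NAD), 30 min at 37°C. Fluorimetric NADH; % activity remaining. Triplicates.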

The target is the same in assay [3]. Kind of assay: Inhibition of RALDH2 in living intact choroid isolated from normal chick eyes assessed as inhibition of ATRA synthesis after 24 hrs in presence of retinaldehyde and NAD+.
Assay [4] has the same target. Kind of assay: Inhibition of N-terminal His6-tagged recombinant chick RALDH2 expressed in Escherichia coli BL21(DE3) cells at 250 nM using RAL as substrate assessed as enzyme recovery preincubated with compound and 250 uM NAD+ up to 80 mins and measured after 30 mins in presence of NAD+ by fluorescence assay. On the set-up: scale not given: the % may be the effect or the level left. A digest of the protocol:
as §2

The target is the same in assay [5]. Description: Inhibition of N-terminal His6-tagged recombinant chick RALDH2 expressed in Escherichia coli BL21(DE3) cells up to 500 nM using RAL as substrate assessed as rate of inactivation preincubated up to 40 mins followed by substrate addition and measured after 30 mins in presence of NADH by fluorescence assay. A digest of the protocol:
as §1

Assay [6] shares this target. Description: Inhibition of N-terminal His6-tagged recombinant chick RALDH2 expressed in Escherichia coli BL21(DE3) cells at 250 nM using RAL as substrate assessed as remaining activity incubated up to 80 mins in presence of all-trans-retinaldehyde folowed by substrate addition and measured after 30 mins in presence of NAD+ by fluorescence assay. A digest of the protocol:
as §2

In assay [7] the target is T2, Aldehyde dehydrogenase, mitochondrial (Homo sapiens, UniProt P05091).
T2 sequence (P05091 whole entry): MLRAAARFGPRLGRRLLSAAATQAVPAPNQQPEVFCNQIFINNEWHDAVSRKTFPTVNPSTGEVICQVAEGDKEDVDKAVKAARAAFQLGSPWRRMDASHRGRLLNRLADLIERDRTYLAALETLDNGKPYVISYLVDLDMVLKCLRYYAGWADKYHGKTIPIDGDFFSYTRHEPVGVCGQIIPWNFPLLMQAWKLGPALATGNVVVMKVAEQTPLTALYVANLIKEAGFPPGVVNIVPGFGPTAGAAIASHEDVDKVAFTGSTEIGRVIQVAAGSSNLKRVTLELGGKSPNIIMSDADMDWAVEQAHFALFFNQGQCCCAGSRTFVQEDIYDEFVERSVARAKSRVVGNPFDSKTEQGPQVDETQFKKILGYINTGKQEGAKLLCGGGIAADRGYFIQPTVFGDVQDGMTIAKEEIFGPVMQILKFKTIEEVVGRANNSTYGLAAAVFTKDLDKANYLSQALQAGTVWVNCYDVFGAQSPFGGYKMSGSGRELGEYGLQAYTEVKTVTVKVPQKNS
Kind of assay: Inhibition of N-terminal His6-tagged recombinant human mitochondrial ALDH2 using propionaldehyde as substrate preincubated for 20 mins to 1 hr followed by substrate addition and measured for 5 mins in presence of NADH by spectrophotometric assay.

Assay [8] has as its target T3, Aldehyde dehydrogenase 1A1 (Gallus gallus, UniProt P27463).
T3 sequence (P27463 whole entry): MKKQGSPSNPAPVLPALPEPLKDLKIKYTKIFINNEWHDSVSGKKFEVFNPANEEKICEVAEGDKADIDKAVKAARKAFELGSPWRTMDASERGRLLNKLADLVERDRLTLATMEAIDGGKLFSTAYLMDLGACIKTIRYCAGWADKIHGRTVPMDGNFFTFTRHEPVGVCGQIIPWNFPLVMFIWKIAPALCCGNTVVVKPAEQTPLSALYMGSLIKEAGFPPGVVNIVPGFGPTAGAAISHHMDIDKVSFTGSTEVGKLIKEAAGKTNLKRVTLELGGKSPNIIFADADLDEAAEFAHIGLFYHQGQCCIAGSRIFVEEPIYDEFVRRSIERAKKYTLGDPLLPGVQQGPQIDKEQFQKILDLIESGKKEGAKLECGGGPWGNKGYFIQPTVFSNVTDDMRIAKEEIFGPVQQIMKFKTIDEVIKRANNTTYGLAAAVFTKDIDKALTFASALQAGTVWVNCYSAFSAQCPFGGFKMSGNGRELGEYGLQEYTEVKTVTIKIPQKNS
Description: Inhibition of N-terminal His6-tagged recombinant chick RALDH1 expressed in Escherichia coli BL21(DE3) cells using RAL as substrate measured after 30 mins in presence of NADH by Morrison's plot analysis. A digest of the protocol:
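Ki obtained by fitting the Morrison tight-binding equation to the 20-min pre-incubation retinaldehyde/NADH fluorescence inhibition data. Inputs were enzyme concentration (RALDH1 0.358, RALDH2 0.091, RALDH3 0.355, hRALDH2 0.176 μM), substrate concentration and Km. Triplicates from 3–5 independent experiments.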

Consider 1 compound from ChEMBL document CHEMBL4261642, “Design, synthesis, and ex vivo evaluation of a selective inhibitor for retinaldehyde dehydrogenase enzymes” (Bioorg Med Chem, 2018).

The source made the active and inactive calls. The calls are words filed in the database; no cut-off is given here.

What is called Ki is a dissociation constant, usually derived from enzyme kinetics or from competition with a known ligand. Turning to `CC1=C(/C=C/C(C)=C/C=C/C(C)=C/C(=O)C(Cl)Cl)C(C)(C)CCC1`, the Ratio in assay [1] is 124000 M⁻¹ min⁻¹. Also, the Activity in assay [2] is 30.4%; in assay [4] it was 52 to 65%. Moreover, the inhibition entry in assay [3] was “inactive”. The kobs in assay [5] was in the range of 2.8e-05 to 0.012 min⁻¹. In assay [6], the inhibition entry was “Active”. Besides, the IC50 result in assay [7] is “Not Active”. Also, the inhibition constant Ki in assay [8] is 194 nM.
